Reference: ChEMBL document CHEMBL1153853, “Colon-specific mutual amide prodrugs of 4-aminosalicylic acid for their mitigating effect on experimental colitis in rats” (Eur J Med Chem, 2009)
Activity calls are given as the source filed them. The rule behind the calls is not given here.

How the values were obtained:
Rattus norvegicus [1] = test: Half life in TNBS-induced po dosed Wistar rat colitis model assessed as assessed as release of 5-aminosalicylic acid; assay type: ADME, organism-based; settings: in vivo
Rattus norvegicus [2] = test: Antiinflammatory activity against TNBS-induced Wistar rat colitis model assessed as decrease in ratio of colon to body weight treated po 3 days after TNBS induction for 8 days measured after 24 hrs of last treatment; assay type: functional
Outline: (§1)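 Wistar rats (200–250 g, 12–15 weeks, n = 6/group), fasted 48 h, given TNBS 100 mg/kg in 50% ethanol (500 µl) intrarectally 8 cm via catheter under light ether; untreated 3 days, then dosed (controls got 1% carboxymethylcellulose); 11-day study. Sacrificed 24 h after last dose under isoflurane; 8 cm colon excised, colon/body weight ratio taken; mean of six.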

Rattus norvegicus [3] = species: Rattus norvegicus; test: Antiinflammatory activity against TNBS-induced Wistar rat colitis model assessed as decrease in ratio of colon to body weight treated rectally 3 days after TNBS induction for 8 days measured after 24 hrs of last treatment; assay type: functional, organism-based; settings: in the assay text read “treated orally” for “treated rectally”; outline: as §1
Pancreas = test: Toxicity in rat pancreas; assay type: tissue-based; settings: in vivo
[4] = Stability assessed as half life in hydrochloric acid buffer at pH 1.2; assay type: physicochemical
Outline: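 10 mg prodrug in 900 ml HCl buffer pH 1.2 (0.05 M, ionic strength 0.5 set with KCl) at 37 ± 1 °C for 10 h. Remaining prodrug followed by UV at 251 and 285 nm; first-order kinetics, triplicate.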

[5] = Partition coefficient, log p in n-octanol/phosphate buffer at pH 7.4; assay type: physicochemical
Outline: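 Partitioning between n-octanol and phosphate buffer pH 7.4 at 25 ± 1 °C.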

Rattus norvegicus [6] = test: Half life in TNBS-induced po dosed Wistar rat colitis model assessed as assessed as release of 4-aminosalicylic acid; assay type: ADME, organism-based; settings: in vivo
Rattus norvegicus [7] = species: Rattus norvegicus; test: Antiinflammatory activity against TNBS-induced Wistar rat colitis model assessed as decrease in severity of inflammation treated rectally 3 days after TNBS induction measured on day 7; assay type: functional, organism-based; settings: in the assay text read “treated orally” for “treated rectally”
Outline: (§2)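 TNBS colitis in Wistar rats (100 mg/kg in 50% ethanol, intrarectal, 48 h fast), left untreated 3 days before dosing, vehicle 1% carboxymethylcellulose. Weight loss, stool consistency and rectal bleeding scored daily over 11 days; the daily clinical activity score is the average of the three, 0 (healthy) to 4 (maximal colitis); mean of six rats.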

Liver = test: Toxicity in rat liver; assay type: tissue-based; settings: in vivo
Rattus norvegicus [8] = test: Antiinflammatory activity against TNBS-induced Wistar rat colitis model assessed as decrease in severity of inflammation treated po 3 days after TNBS induction measured on day 7; assay type: functional, organism-based; outline: as §2
[9] = Half life in rat fecal matter assessed as release of 4-aminosalicylic acid; assay type: ADME, tissue-based, Feces; settings: in vitro
Outline: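 Prodrug in phosphate buffer pH 7.4 (250 µg/ml, diluted to 50 µg/ml in 5 ml) added to 1 g fresh rat feces; incubated 37 °C anaerobically in a CO2 incubator for up to 20 h. Remaining prodrug read by UV at 255 nm (4AP) or 290 nm (4AT) against calibration curves; first-order fits, triplicate, mean K.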

[10] = Stability assessed as half life in phosphate buffer at pH 7.4; assay type: physicochemical
Outline: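 Same set-up in phosphate buffer pH 7.4 (0.05 M, ionic strength 0.5 with KCl), 37 ± 1 °C, 10 h. Remaining prodrug read by UV at 255 and 290 nm; first-order kinetics, triplicate.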

Rattus norvegicus [11] = test: Antiinflammatory activity against TNBS-induced po dosed Wistar rat colitis model assessed as inhibition of MPO activity in neutrophils per 100 mg of tissue; assay type: functional
Outline: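 Colonic tissue from TNBS-colitis rats given oral treatment; MPO measured by the Krawisz method, one unit degrading […] hydrogen peroxide at 25 °C; reported as mU per 100 mg wet tissue.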

Rattus norvegicus [12] = test: Ulcerogenic effect in rat colon assessed as ulcer index at 2258.01 mg/kg by Rainsford's cold stress method; assay type: toxicity, organism-based; parameters: dose 2258.01 mg/kg; settings: in vivo
[13] = Aqueous solubility of the compound; assay type: physicochemical; settings: water (aqueous)
Outline: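 Solubility in distilled water at room temperature (25 ± 1 °C).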

Rattus norvegicus [14] = test: Ulcerogenic effect in rat colon assessed as ulcer index at 1154.30 mg/kg by Rainsford's cold stress method; assay type: toxicity, organism-based; parameters: dose 1154.3 mg/kg; settings: in vivo, 1154.3 mg/kg
Rattus norvegicus [15] = test: Ulcerogenic effect in rat colon assessed as ulcer index at 2263.75 mg/kg by Rainsford's cold stress method; assay type: toxicity, organism-based; parameters: dose 2263.75 mg/kg; settings: in vivo
Rattus norvegicus [16] = species: Rattus norvegicus; test: Antiinflammatory activity against TNBS-induced Wistar rat colitis model assessed as decrease in severity of inflammation treated rectally 3 days after TNBS induction for 8 days measured after 24 hrs of last treatment; assay type: functional, organism-based; outline: as §2
Rattus norvegicus [17] = test: Inhibition of TNBS-induced morphological change in rectaly administered Wistar rat colon; assay type: functional, organism-based
Rattus norvegicus [18] = test: Ulcerogenic effect in rat colon assessed as ulcer index at 3000 mg/kg by Rainsford's cold stress method; assay type: toxicity, organism-based; parameters: dose 3000 mg/kg; settings: in vivo

SMILES	t1/2 (Rattus norvegicus [1]) [h]	Ratio (Rattus norvegicus [2])	Activity (Rattus norvegicus [3])	Activity (Pancreas)	half-life [4] [h]	logD [5]	t1/2 (Rattus norvegicus [6]) [h]	Activity (Rattus norvegicus [7])	Activity (Liver)	Activity (Rattus norvegicus [8])	t1/2 [9] [h]	half-life [10] [h]	Activity (Rattus norvegicus [11]) [mU]	UI (Rattus norvegicus [12])	solubility [13] [mg/mL]	UI (Rattus norvegicus [14])	UI (Rattus norvegicus [15])	Activity (Rattus norvegicus [16])	Activity (Rattus norvegicus [17])	UI (Rattus norvegicus [18])
Nc1ccc(S(=O)(=O)Nc2ccccn2)cc1 [SULFAPYRIDINE]	2	–	–	–	–	–	–	–	–	–	–	–	–	–	–	–	–	–	–	–
Nc1ccc(C(=O)N[C@@H](Cc2c[nH]c3ccccc23)C(=O)[O-])c(O)c1.[Na+]	–	0.0071	Active	Non-toxic	> 10	-0.19	6	Active	Non-toxic	Active	5.72	> 10	49.24	8.4	260	–	–	–	–	–
Nc1ccc(O)c(C(=O)O)c1 [MESALAMINE]	–	–	–	–	–	–	–	Active	–	Active	–	–	60.85	–	–	60.03	–	–	–	–
Nc1ccc(C(=O)O)c(O)c1 [AMINOSALICYLIC ACID]	–	–	Active	–	–	1.01	–	Active	–	Active	–	–	70.51	–	–	69.61	–	–	–	–
Nc1ccc(C(=O)N[C@H](Cc2ccccc2)C(=O)[O-])c(O)c1.[Na+]	–	0.0073	Active	Non-toxic	> 10	-0.21	6	Active	Non-toxic	Active	6.87	> 10	46.57	–	330	–	6	–	–	–
N[C@@H](Cc1c[nH]c2ccccc12)C(=O)O [TRYPTOPHAN]	–	–	Active	–	–	–	–	Active	–	Active	–	–	72.25	–	–	–	–	Active	Active	–
N[C@H](Cc1ccccc1)C(=O)O [D-PHENYLALANINE]	–	–	Active	–	–	–	–	Active	–	Active	–	–	61.43	–	–	–	–	Active	Active	–
O=C(O)c1cc(/N=N/c2ccc(S(=O)(=O)Nc3ccccn3)cc2)ccc1O [SULFASALAZINE]	2	–	–	–	–	–	–	Active	–	Active	–	–	46.63	–	–	–	–	–	–	5.83
